# UPR XBP1 act = activators of adaptive arm of unfolded protein response (XBP1); CHO-XBP1 luciferase reporter, IRE1-XBP1 UPR activation, luminescence; percent of tunicamycin response, DMSO as zero; activation, % at 20 µM; AID 463104; 330,000 tested, 0.33% active;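 active means versus positive control, 20 µM dose yields 30% or more activation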;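 further: 100% = tunicamycin at 10 µg/mL and 0% = DMSO only wells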
#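 incubation = overnight seeding at 37 °C, 6 h compound treatment at 37 °C | assay system = CHO-XBP1 cells stably carrying IRE1-XBP1-driven luciferase reporter | input = 1000 cells per well | detection = luciferase luminescence | dosing = single point, 20 µM final compound, 1% DMSO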
# CHOP UPR activ = apoptotic UPR (CHOP) activation. activation, % at 10 µM. CHO-CHOP luciferase reporter, luminescence; percent of tunicamycin response over DMSO baseline. 330,000 tested, 0.34% active;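 active means at 10 µM dose, activation of 40% or more, normalized to positive control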;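 further: 100% = tunicamycin at 10 µg/mL and 0% = DMSO alone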
#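 assay system = CHO CHOP reporter cells | amount = 500 CHO-CHOP cells per well | buffer or medium = F12 with 10% FBS | incubation = 16-18 h cell attachment, then 6 h compound exposure, 37 °C | detection = luminescence read with Steady-Glo | read-out = percent activation relative to tunicamycin control | controls = tunicamycin high control, DMSO low control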
# Lmaj promast = Leishmania major promastigote growth inhibition; inhibition, % at 10 µM; Leishmania major promastigotes, resazurin fluorescence viability; 200,000 tested, 9% active; in the data active means inhibition above about 50%;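 further: promastigotes grown with compound for 44 hours at 28 °C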
# Dynein cargo inh = dynein cargo transport inhibition; 3617.4 mouse cells, GR-EGFP nuclear translocation imaging; test concentration mostly 20 µM; stimulated with dexamethasone, 1 µM; stronger effect = lower value; z-score, hits read low; 220,000 tested, 0.47% active;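 active means plate z-score of nuclear minus cytoplasmic receptor signal below a set negative limit, without overly bright fluorescence or cell loss, cut at about -3.5 in these data, passing the limit was not always enough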;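 further: z-score of nuclear minus cytoplasmic ring GR-EGFP intensity difference per well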
#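 Buffer or medium: tet-free, stripped-serum medium; Also added: dexamethasone, 1.0 µM final; Technique: high-content fluorescence imaging after fixation; Times: 48 h induction, 1 h compound, 30 min dex at 37 °C; Read-out: per-cell GR-EGFP intensity, nucleus versus surrounding cytoplasmic ring, well-averaged.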
# T cruzi repl = blocks replication of Trypanosoma cruzi; T. cruzi beta-gal in NIH3T3, luminescence, 90 h; inhibition, % (no concentration beside the values); 300,000 tested, 1.4% active; AID 1885;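 active means mean inhibition across valid replicates above about 55%, limit read from the data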;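 further: signal also drops with host cell toxicity which is not excluded here; 0% = plate median of DMSO wells and 100% = zero luminescence signal; higher percent means less beta-gal luminescence so fewer parasites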
#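 assay system = mouse NIH/3T3 fibroblasts infected with β-gal-expressing T. cruzi Tulahuen C4 | input = 5,000 NIH/3T3 host cells per well | buffer or medium = DMEM plus 2% FBS | timing = 3 h host attachment, then at least 90 h co-culture | measured by = GalScreen luminescence, 60 min | evaluation = luminescence reflecting intracellular parasite burden, expressed as percent inhibition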
# CHOP inh = inhibitors of CHOP induction in ER stress response; CHO-K1 CHOP-promoter luciferase, tunicamycin-induced, 15-18 h; inhibition, % at 10 µM; 220,000 tested, 3.8% active; AID 2732;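 active means compounds that reduced the stress-induced luciferase reporter signal by more than about 70% of percent inhibition, limit read from the data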;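 further: 0% = tunicamycin plus vehicle and 100% = wells without tunicamycin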
# * hit, by the source's call; nt = no result shown. Only a selection was taken, and hits are over-represented in it overall.
SMILES,UPR XBP1 act,CHOP UPR activ,Lmaj promast,Dynein cargo inh,T cruzi repl,CHOP inh
Cc1ccc(C(=O)OCC(=O)Nc2sc3c(c2C#N)CCC3)cc1,-2.2,1.3,51.5*,-0.626,4.8,20.8
CN(C)CCCN(Cc1ccccc1)C(=S)Nc1ccc(SC(F)F)cc1,-0.2,1.2,100.0*,-0.177,-4.5,20.6
O=C(N/N=C/c1cc([N+](=O)[O-])ccc1O)c1cc(-c2ccccc2)nc2ccccc12,1.0,4.2,98.4*,3.17,44.9,58.0
CCN(CC)S(=O)(=O)c1cccc(C(=O)N/N=C/c2cccc(O)c2O)c1,3.6,1.6,98.3*,-0.672,3.5,35.8
Cc1ccc([C@H]2C(C(=O)O)=CC[C@@H](c3ccc(C)cc3)N2S(=O)(=O)c2ccc(C)cc2)cc1,-1.2,2.1,nt,nt,nt,nt
COc1ccc([N+](=O)[O-])cc1NC(=O)Cc1ccc(Cl)cc1,nt,nt,47.9,0.772,12.5,20.3
CCN(c1ccc(NS(=O)(=O)c2cc(Cl)ccc2Cl)cc1)C(C)C,0.0,1.5,25.4,-0.42,23.4,93.3*
CC(C)CNC(=S)NC1CC2CCCC(C1)N2C1CCCCC1 (stereo not drawn),-0.2,-0.3,52.1*,0.845,-5.9,0.8
O=S(Cc1ccc(Br)cc1)Cc1nnc(SCc2c(Cl)cccc2Cl)n1-c1ccccc1 (stereo not drawn),0.4,-0.8,96.0*,-0.36,40.1,69.1
Cc1cc(-n2ccnc2)n2c(nc3ccccc32)c1C#N,-3.0,-0.3,10.3,2.23,-10.7,7.6
O=c1[nH]c(C2CC2)nc2sc3c(c12)CCCC3,-1.5,-0.7,11.0,1.95,7.4,22.8
COc1ccc(C2CC(=O)c3c(ccc4ccccc34)N2)cc1OC (stereo not drawn),-2.3,0.2,99.7*,0.156,5.1,38.4
CC1CCN(C2CCN(S(=O)(=O)c3ccc(F)cc3)CC2)CC1,-0.6,-0.3,89.6*,0.582,11.6,31.6
CCCCCOc1ccc(Br)cc1CSC(=N)N,nt,nt,100.1*,3.1,39.0,83.9*
C/C(N)=C(/C#N)C(=O)COC(=O)c1cc(S(=O)(=O)N2CCCCC2)ccc1C,1.2,-3.3,71.4*,0.862,15.9,16.6
COc1ccc(NC(=O)CCC(=O)N2CCCC2)c([N+](=O)[O-])c1,-2.6,1.0,nt,nt,-1.6,nt
NC(=S)N/N=C1/CCSc2ccc3ccccc3c21,-0.9,-1.0,5.3,1.78,37.6,75.4*
Cc1ccc(NC(=O)COC(=O)CNC(=O)c2ccc3ccccc3c2)c([N+](=O)[O-])c1,1.1,-1.3,-5.0,-0.127,2.2,-2.0
O=C(c1cc(-c2ccco2)nc2ccccc12)N1CCN(c2ccc(F)cc2)CC1,-3.9,0.8,66.8*,-0.472,14.3,14.9
C=CCn1c(SCC(=O)NC(=O)NCc2ccco2)nc2sc(CC)cc2c1=O,-2.3,0.5,0.2,-0.555,8.1,82.7*
COc1ccc(OCCSc2nc(C)c(Cc3ccccc3)c(=O)[nH]2)cc1,-2.1,0.9,-8.2,1.81,3.0,-6.0
CCCCc1nnc(NC(=O)C2CC(=O)N(Cc3ccccc3)C2)s1 (stereo not drawn),-2.4,0.0,nt,nt,10.3,nt
Cc1ccc(-n2c(SCC(=O)N/N=C/c3c(C)nn(-c4ccccc4)c3C)nc3ccccc3c2=O)cc1,1.7,4.1,12.1,0.0754,36.2,-28.7
CCCCNC(=S)N(C)/N=C/c1c(F)cccc1F,-1.4,1.7,37.9,0.513,8.2,34.4
Cc1sc2ccccc2[n+]1CC(=O)c1ccccc1,1.7,2.3,nt,nt,0.9,nt
SMILES,UPR XBP1 act,CHOP UPR activ,Lmaj promast,Dynein cargo inh,T cruzi repl,CHOP inh
C[C@@H]1CN([C@@H](C)CO)C(=O)c2cc(NC(=O)C3CC3)ccc2O[C@@H]1CN(C)C(=O)NC1CCCCC1,-1.3,-1.8,nt,nt,nt,nt
O=C(Nc1ccc(NC(=S)NC(=O)c2cccs2)cc1)c1ccccc1,1.1,1.2,-3.4,0.103,2.7,48.6
CCN1CCN(c2c(S(=O)(=O)c3ccc(C)c(C)c3)cnc3ccc(F)cc23)CC1,1.8,0.6,nt,nt,3.6,nt
O=C(CN1CCCC1)Nc1c2c(nc3ccccc13)N(Cc1ccccc1)CC2,-4.6,-0.6,51.4*,-0.657,9.5,-4.3
CCOC(=O)C1CN(S(=O)(=O)c2ccc(C)cc2)c2ccccc2O1 (stereo not drawn),1.4,-0.5,nt,nt,-9.3,nt
CCCCn1nnc(NC(=O)Cc2ccc(Cl)cc2)n1,-4.9,0.3,-4.0,-0.0569,4.3,9.6
c1ccc(CNc2ccc(CNc3ncn[nH]3)cc2)cc1,1.1,21.9,64.3*,-0.383,12.2,11.2
Cc1ccc([N+](=O)[O-])cc1S(=O)(=O)NCCc1c(C)[nH]c2c(C)cccc12,-0.1,-0.7,66.4*,-0.456,-4.4,7.2
Cc1c2ccccc2nc2c(F)c(N(C)C)c(F)c(F)c12,3.0,1.5,8.2,-1.73,-10.9,9.0
COc1ccc(C=O)cc1COc1ccccc1F,-3.9,2.0,61.0*,0.0842,-6.1,25.9
CCOc1ccc(NC(=O)CN(C)C(=O)C2CCN(C(=O)c3ccc(Cl)cc3)CC2)cc1OCC,-1.4,2.0,nt,nt,nt,nt
COc1ccc2ccccc2c1-c1sc(Nc2ccccc2)n[n+]1-c1ccc(F)cc1,-0.5,2.2,nt,nt,61.3*,nt
CCOCCCNCc1cccc(OCc2ccc(F)cc2)c1,-1.0,3.6,99.0*,-0.229,23.5,8.9
CCOC(=O)c1c(NC(=O)c2nn(CC)cc2Br)sc2c1CCCCC2,7.1,0.3,16.8,0.445,48.6,5.7
O=C(O)c1cccc(Nc2nc(-c3ccc([N+](=O)[O-])cc3)nc3ccccc23)c1,-6.1,-2.2,nt,nt,-4.3,nt
CCCC(NC(=S)NCC1CCCO1)C12CC3CC(CC(C3)C1)C2 (stereo not drawn),2.9,11.9,33.1,0.706,52.9,82.5*
Brc1ccc(N/N=C(/N=Nc2nn[nH]n2)c2ccccc2)cc1,-1.6,-3.4,-0.8,-1.49,-28.2,70.8*
COc1ccccc1N1CCN(C/C=C/c2ccc(N(C)C)cc2)CC1,-0.3,-1.4,3.6,0.636,55.4*,12.3
COc1cc(/C=N/NC(=S)NC2CC3CC2C2C=CCC32)ccc1O (stereo not drawn),4.7,4.0,nt,-0.677,-19.9,-53.9

# From PubChem
